ChEMBL document CHEMBL3421610, “Antimalarial activity of 4-amidinoquinoline and 10-amidinobenzonaphthyridine derivatives” (J Med Chem, 2015)
≈ marks a conversion by molar mass, not a printed value. Calls of active or inactive are those of the source. The calls are words filed in the database; no cut-off is given here.

Assays:
[1] = Half life in human liver microsomes at 1 uM by LC/MS analysis; assay type: ADME
Method in brief: (§1)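 Compound at 1 µM final, diluted from […], with 0.5 mg/mL pooled human or mouse liver microsomes, NADP, MgCl2 and 0.1 M PBS pH 7.4. Reaction started with 1 U/mL G6PD and shaken at 37 °C. Aliquots quenched in cold acetonitrile at 0, 10, 20, 30 and 60 min and quantified by LC/MS. Half-life from log plot of total ion chromatogram area remaining.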

[2] = Half life in mouse liver microsomes at 1 uM by LC/MS analysis; assay type: ADME; method in brief: as §1
Mus musculus = test: Toxicity in mouse infected with erythrocytic stage of chloroquine resistant Plasmodium berghei ANKA up to 160 mg/kg, po qd administered on day 3, 4 and 5 post infection measured over 30 days; assay type: organism-based, Erythrocyte; set-up: dose 160 mg/kg, route oral; conditions: in vivo, 720 h
Method in brief: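 Male mice of 16-20 g infected intraperitoneally with CQ-resistant P. berghei ANKA (5 x 10^6 infected erythrocytes). Oral dosing once daily on days 3-5, five mice per group. Animals followed for 30 days by blood films; mice losing >20% body weight sacrificed.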

HepG2 = test: Cytotoxicity against human HepG2 cells after 48 hrs by MTT assay; assay type: cell-based; conditions: HepG2, 48 h
Method in brief: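 HepG2 cells in supplemented MEM, plated at 9570 cells/well in 384-well format and incubated overnight at 37 °C, 5% CO2. Twelve duplicate 1.6-fold dilutions, 57–10,000 ng/ml, incubated 48 h. MTT added for 1 h at room temperature in the dark, formazan dissolved in acidified isopropanol, absorbance read. IC50 by sigmoidal variable-slope nonlinear regression; tryptanthrin control.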

Plasmodium falciparum [3] = test: Antimalarial activity against chloroquine-resistant Plasmodium falciparum C235 assessed as growth inhibition after 18 hrs by [3H]-hypoxanthine uptake assay; assay type: functional, organism-based
Method in brief: (§2)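 P. falciparum clones D6, W2 and TM91C235; modified semiautomated microdilution. Compounds in DMSO, diluted in RPMI 1640 with 10% human plasma, tested over (1.56-100) x 10^-9 M; final DMSO 0.25-0.5%. Inoculum 0.5% parasitemia, 1% hematocrit. 24 h incubation, then [3H]-hypoxanthine added, further 18 h. Harvested and read by scintillation counting; IC50 by nonlinear regression.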

Plasmodium falciparum [4] = test: Antimalarial activity against chloroquine-sensitive Plasmodium falciparum D6 assessed as growth inhibition after 18 hrs by [3H]-hypoxanthine uptake assay; assay type: functional, organism-based; method in brief: as §2
Plasmodium falciparum [5] = test: Antimalarial activity against chloroquine-resistant Plasmodium falciparum W2 assessed as growth inhibition after 18 hrs by [3H]-hypoxanthine uptake assay; assay type: functional, organism-based; method in brief: as §2
Plasmodium berghei [6] = test: Antimalarial activity against erythrocytic stage of chloroquine resistant Plasmodium berghei ANKA infected in mouse assessed as cure rate at 120 mg/kg, po qd administered on day 3, 4 and 5 post infection measured 3 times per week for 30 days, starting from day 3 by Thompson test; assay type: functional, organism-based; set-up: dose 120 mg/kg
Method in brief: (§3)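 Male mice of 16-20 g inoculated intraperitoneally with 5 x 10^6 erythrocytes infected with CQ-resistant P. berghei ANKA. Drug given orally as a suspension once daily on days 3, 4 and 5 post-infection, five mice per dose. Blood films from day 3, three times weekly for 30 days. Cure means parasite-negative on day 30 or surviving 30 days. Mice losing >20% body weight sacrificed.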

hERG (KCNH2) = hERG (KCNH2) (Homo sapiens, UniProt Q12809); test: Inhibition of human ERG expressed in CHL cells assessed as tail current at 10 uM after 7 mins by patch clamp assay relative to control; assay type: cell-based; conditions: CHL cells expressing human ERG
hERG (KCNH2), sequence (Q12809 whole entry): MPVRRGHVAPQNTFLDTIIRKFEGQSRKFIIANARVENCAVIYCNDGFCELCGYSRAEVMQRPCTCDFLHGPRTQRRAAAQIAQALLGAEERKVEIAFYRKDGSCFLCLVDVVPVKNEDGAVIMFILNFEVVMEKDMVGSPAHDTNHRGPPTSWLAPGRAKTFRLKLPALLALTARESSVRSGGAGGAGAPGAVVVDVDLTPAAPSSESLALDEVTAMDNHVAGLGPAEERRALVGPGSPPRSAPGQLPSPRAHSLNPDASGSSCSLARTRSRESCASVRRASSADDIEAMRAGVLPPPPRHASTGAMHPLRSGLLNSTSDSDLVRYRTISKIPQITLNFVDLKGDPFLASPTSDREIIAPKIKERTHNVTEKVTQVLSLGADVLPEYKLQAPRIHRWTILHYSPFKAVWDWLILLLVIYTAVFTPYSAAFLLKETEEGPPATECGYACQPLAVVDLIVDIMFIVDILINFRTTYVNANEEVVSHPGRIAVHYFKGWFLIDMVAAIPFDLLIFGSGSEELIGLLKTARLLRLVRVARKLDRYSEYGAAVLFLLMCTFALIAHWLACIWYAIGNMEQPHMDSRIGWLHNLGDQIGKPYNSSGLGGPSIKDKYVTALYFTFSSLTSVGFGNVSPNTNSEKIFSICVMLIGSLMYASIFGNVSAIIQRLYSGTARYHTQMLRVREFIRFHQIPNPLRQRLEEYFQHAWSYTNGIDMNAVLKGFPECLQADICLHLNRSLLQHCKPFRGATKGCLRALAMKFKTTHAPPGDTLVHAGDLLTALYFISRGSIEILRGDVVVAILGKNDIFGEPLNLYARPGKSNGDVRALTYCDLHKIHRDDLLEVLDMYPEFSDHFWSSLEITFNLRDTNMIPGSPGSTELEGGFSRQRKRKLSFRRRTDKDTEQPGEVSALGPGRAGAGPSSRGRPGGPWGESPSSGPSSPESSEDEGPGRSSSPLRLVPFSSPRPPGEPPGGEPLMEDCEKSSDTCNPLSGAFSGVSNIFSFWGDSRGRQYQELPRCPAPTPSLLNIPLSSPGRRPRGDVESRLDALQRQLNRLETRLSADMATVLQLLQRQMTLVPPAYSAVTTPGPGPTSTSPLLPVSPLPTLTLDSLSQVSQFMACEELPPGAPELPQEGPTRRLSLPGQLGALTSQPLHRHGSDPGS

Plasmodium falciparum [7] = test: Potency index, ratio of chloroquine IC50 to compound IC50 for chloroquine-resistant Plasmodium falciparum W2; assay type: functional
Salmonella typhi = test: Mutagenicity in Salmonella typhi by Ames test; assay type: toxicity, organism-based; conditions: salmonella enterica subsp. enterica […]
[8] = AUCinfinity in ICR mouse at 80 mg/kg, po; assay type: ADME, organism-based; set-up: time infinity, dose 80 mg/kg, route oral; conditions: plasma
Method in brief: (§4)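 Male 7-week-old ICR mice, 23–28 g, given a single intragastric dose of 80 mg/kg in DD water (100 µL/20 g). Three mice per time point; whole blood taken by cardiac puncture into lithium heparin tubes and spun to plasma. Parameters come from plasma concentration–time curves of parent drug. t1/2 = ln2/kel from the log plot. AUC by linear trapezoidal rule, extrapolated to infinity; MRT = AUMC/AUC.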

[9] = Tmax in ICR mouse at 80 mg/kg, po; assay type: ADME, organism-based; set-up: dose 80 mg/kg, route oral; conditions: in vivo; method in brief: as §4
[10] = Apparent oral clearance in ICR mouse at 80 mg/kg; assay type: ADME, organism-based; set-up: dose 80 mg/kg, route oral; conditions: in vivo
[11] = Mean residence time in ICR mouse at 80 mg/kg, po; assay type: ADME, organism-based; set-up: dose 80 mg/kg, route oral; conditions: in vivo; method in brief: as §4
[12] = AUClast in ICR mouse at 80 mg/kg, po; assay type: ADME, organism-based; set-up: time 0 - last, dose 80 mg/kg, route oral; conditions: plasma
Plasmodium berghei [13] = test: Antimalarial activity against erythrocytic stage of chloroquine resistant Plasmodium berghei ANKA infected in mouse assessed as cure rate at 160 mg/kg, po qd administered on day 3, 4 and 5 post infection measured 3 times per week for 30 days, starting from day 3 by Thompson test; assay type: functional, organism-based; set-up: dose 160 mg/kg; method in brief: as §3
[14] = Cmax in ICR mouse at 80 mg/kg, po; assay type: ADME, organism-based; set-up: dose 80 mg/kg, route oral; conditions: in vivo; method in brief: as §4
[15] = Elimination half life in ICR mouse at 80 mg/kg, po; assay type: ADME, organism-based; set-up: dose 80 mg/kg, route oral; conditions: in vivo, read-out: beta t1/2 (converted); method in brief: as §4
[16] = Apparent volume of distribution during terminal phase in ICR mouse at 80 mg/kg, po; assay type: ADME, organism-based; set-up: dose 80 mg/kg, route oral; conditions: in vivo, read-out: Vz/F
Plasmodium berghei [17] = test: Antimalarial activity against erythrocytic stage of chloroquine resistant Plasmodium berghei ANKA infected in mouse assessed as cure rate at 60 mg/kg, po qd administered on day 3, 4 and 5 post infection measured 3 times per week for 30 days, starting from day 3 by Thompson test; assay type: functional, organism-based; set-up: dose 60 mg/kg; method in brief: as §3
Plasmodium berghei [18] = test: Antimalarial activity against erythrocytic stage of chloroquine resistant Plasmodium berghei ANKA infected in mouse assessed as parasite clearance at 160 mg/kg, po qd administered on day 3, 4 and 5 post infection measured on day 2 to 7 post last dose; assay type: functional, organism-based; set-up: dose 160 mg/kg
Method in brief: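 Male mice of 16-20 g inoculated intraperitoneally with 5 x 10^6 erythrocytes infected with CQ-resistant P. berghei ANKA. Drug given orally as a suspension once daily on days 3, 4 and 5 post-infection, five mice per dose. Parasitemia followed by blood films from day 3, three times weekly for 30 days; infected untreated mice served as negative controls.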

| Structure (SMILES) | half-life at 1 µM [1] | half-life at 1 µM [2] | Activity (Mus musculus) | IC50 (HepG2) | IC50 (Plasmodium falciparum [3]) | IC50 (Plasmodium falciparum [4]) | IC50 (Plasmodium falciparum [5]) | Activity (Plasmodium berghei [6]) | inhibition at 7 min, 10 µM (hERG (KCNH2)) | other results |
| --- | --- | --- | --- | --- | --- | --- | --- | --- | --- | --- |
| CCN(CC)CCC/N=C(\C)Nc1c2ccc(Cl)cc2nc2ccc(OC)nc12 | 33 min | 29 min | Non-toxic | 2.06 µg/mL (≈ 4.97 µM) | 26.6 nM | 17.6 nM | 41 nM | Active | 100% | – |
| CCN(CC)CCCN/C(=N\c1ccnc2cc(Cl)ccc12)c1ccccc1 | 21 min | 16 min | – | 5.08 µg/mL (≈ 12.9 µM) | 3.3 nM | 1.8 nM | 7.2 nM | – | 100% | Ratio IC50 (Plasmodium falciparum [7]): 50 |
| CN(C)CCCN/C(=N\c1ccnc2cc(Cl)ccc12)c1ccccc1 | > 60 min | 52 min | – | 5.13 µg/mL (≈ 14 µM) | 3.4 nM | 2.1 nM | 9.2 nM | – | 90.6% | Activity (Salmonella typhi): Non-toxic; Ratio IC50 (Plasmodium falciparum [7]): 50 |
| COc1ccc2nc3cc(Cl)ccc3c(N/C(=N/CCCN3CCCCC3)c3ccccc3)c2n1 | 9 min | 12 min | Non-toxic | 2.56 µg/mL (≈ 5.25 µM) | 4.3 nM | 5.1 nM | 3.3 nM | Active | 80% | – |
| CCN(CC)CCCN/C(=N\c1ccnc2cc(Cl)ccc12)C(C)C | > 60 min | > 60 min | Non-toxic | > 24.2 µg/mL | 25.8 nM | 22 nM | 42 nM | – | – | AUC(0-inf) [8]: 3620 ng·h/mL; Tmax [9]: 30 min; CL/F [10]: 371 mL/min/kg; MRT [11]: 458 min; AUC(0-t) [12]: 3510 ng·h/mL; Activity (Plasmodium berghei [13]): Active; Cmax [14]: 696 ng/mL; half-life [15]: 400 min; Vd/F [16]: 214 L/kg |
| COc1ccc2nc3cc(Cl)ccc3c(N/C(=N/CCCN(C)C)c3ccccc3)c2n1 | 18 min | 44 min | Non-toxic | 5.78 µg/mL (≈ 12.9 µM) | 1.7 nM | 1.8 nM | 1.98 nM | Active | 48.9% | Activity (Plasmodium berghei [17]): Active |
| COc1ccc2nc3cc(Cl)ccc3c(N/C(C)=N/CCCN3CCCCC3)c2n1 | 14 min | 15 min | Non-toxic | 2.81 µg/mL (≈ 6.59 µM) | 13.1 nM | 8 nM | 24.9 nM | Active | 94.5% | – |
| C/C(=N/c1ccnc2cc(Cl)ccc12)NC1CCN(Cc2ccccc2)CC1 | > 60 min | > 60 min | Non-toxic | 8.07 µg/mL (≈ 20.5 µM) | 87 nM | 56 nM | 199 nM | – | – | Activity (Plasmodium berghei [18]): Active; Activity (Plasmodium berghei [13]): inactive |
| CC(C)/C(=N/c1ccnc2cc(Cl)ccc12)NCCCCN1CCCCC1 | 29 min | 31 min | Non-toxic | 5.71 µg/mL (≈ 14.8 µM) | 12 nM | 7.5 nM | 18.6 nM | Active | 33% | – |
